What all share (conditions): in vivo
In data set [1] the test system is Mus musculus. Kind of data set: Biodistribution in tumor of C57BL/6J mouse harboring mouse B16-Bl6 cells at 8 to 12 MBq, iv after 1 hr by PET analysis. It counts as ADME, organism-based, Neoplasm. The method, boiled down: (§1)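 Static whole-body PET at 1 h after tail-vein injection of [18F]tracer (9-12 MBq/0.15 mL) in C57BL/6J mice carrying subcutaneous B16Bl6 shoulder tumours (3x10⁵ cells), imaged day 10 or 14. Mice under ketamine/xylazine ip. 25 min acquisition, OSEM reconstruction. ROI % ID/g = counts/g/min ÷ injected dose; ratios = tumour % ID/g ÷ organ % ID/g. n=2-8; mean ± SD.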

Data set [2] in a line: Ratio of drug level in tumor to muscle in C57BL/6J mouse harboring mouse B16-Bl6 cells at 8 to 12 MBq, iv after 1 hr by PET analysis. It counts as ADME, organism-based. The procedure, abridged: as §1
The test system of data set [3] is Mus musculus. Briefly: Biodistribution in eye of C57BL/6J mouse harboring mouse B16-Bl6 cells at 8 to 12 MBq, iv after 1 hr by PET analysis. Format: ADME, organism-based. The method, boiled down:
(§2)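 C57BL/6J mice were inoculated s.c. on the right shoulder with 3x10⁵ B16Bl6 cells in PBS under isoflurane, and imaged at day 10 or 14 (tumor volume 431.8 ± 154.3 mm³). The ¹⁸F tracer was given i.v. via tail vein, 8-12 MBq (methods: 9-12 MBq/0.15 mL). Under ketamine/xylazine i.p., a 25-min whole-body static PET scan ran at 1 h. ROI %ID/g = counts/g/min ÷ injected dose. n=2-8; mean ± SD.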

Data set [4] has as its system Bone. Kind of data set: Biodistribution in bone of C57BL/6J mouse harboring mouse B16-Bl6 cells at 8 to 12 MBq, iv after 1 hr by PET analysis. It counts as ADME, organism-based, Bone element. The procedure, abridged:
as §2

Data set [5] deals with Muscle tissue. Briefly: Biodistribution in muscle of C57BL/6J mouse harboring mouse B16-Bl6 cells at 8 to 12 MBq, iv after 1 hr by PET analysis. It counts as ADME, organism-based. The method, boiled down: as §2
Data set [6] in a line: Ratio of drug level in tumor to bone in C57BL/6J mouse harboring mouse B16-Bl6 cells at 8 to 12 MBq, iv after 1 hr by PET analysis. Format: ADME, organism-based. The procedure, abridged: as §1

Results on 4 molecules are retold here after ChEMBL document CHEMBL2440113, “Synthesis, radiofluorination, and in vivo evaluation of novel fluorinated and iodinated radiotracers for PET imaging and targeted radionuclide therapy of melanoma” (J Med Chem, 2013).

In the case of `CCN(CC#CC[18F])CCNC(=O)c1cnc2cc(I)ccc2n1`, the Drug uptake in data set [1] was determined as 4.16 % ID/g; in data set [3], 2.7 % ID/g; in data set [4] it was 2.77 % ID/g; in data set [5], 0.82 % ID/g. The Ratio is recorded as 5.07 in data set [2] and 1.46 in data set [6].

For `CCN(CCC[18F])CCNC(=O)c1cnc2cc(I)ccc2n1`, the Drug uptake is 10.56 % ID/g in data set [1], 10.46 % ID/g in data set [3], 7.05 % ID/g in data set [4] and 0.9 % ID/g in data set [5]. For the same molecule, the values for the Ratio in data set [2] and in data set [6] were 11.86 and 1.5, respectively.

`CCN(C/C=C/C[18F])CCNC(=O)c1cnc2cc(I)ccc2n1`: the Drug uptake in data set [1] amounted to 6.74 % ID/g; in data set [3], 9.49 % ID/g; in data set [4], 3.39 % ID/g; in data set [5] it was 0.83 % ID/g. The Ratio stood at 8.27 in data set [2] and 1.99 in data set [6].

In the case of `CCN(CC[18F])CCNC(=O)c1cnc2cc(I)ccc2n1`, the Drug uptake in data set [1] was determined as 2.02 % ID/g; in data set [3], 1.4 % ID/g; in data set [4] it was 1.31 % ID/g; in data set [5], 1.02 % ID/g. Moreover, the Ratio is 1.95 in data set [2] and 1.31 in data set [6].
